{"source": "BindingDB's records for doi:10.1016/j.bmcl.2009.03.011", "about": "(Cytrx, 2009)"}
{"biological_target": "T1, Heat shock factor protein 1 (Homo sapiens, UniProt Q00613)", "T1 sequence (Q00613 whole entry)": "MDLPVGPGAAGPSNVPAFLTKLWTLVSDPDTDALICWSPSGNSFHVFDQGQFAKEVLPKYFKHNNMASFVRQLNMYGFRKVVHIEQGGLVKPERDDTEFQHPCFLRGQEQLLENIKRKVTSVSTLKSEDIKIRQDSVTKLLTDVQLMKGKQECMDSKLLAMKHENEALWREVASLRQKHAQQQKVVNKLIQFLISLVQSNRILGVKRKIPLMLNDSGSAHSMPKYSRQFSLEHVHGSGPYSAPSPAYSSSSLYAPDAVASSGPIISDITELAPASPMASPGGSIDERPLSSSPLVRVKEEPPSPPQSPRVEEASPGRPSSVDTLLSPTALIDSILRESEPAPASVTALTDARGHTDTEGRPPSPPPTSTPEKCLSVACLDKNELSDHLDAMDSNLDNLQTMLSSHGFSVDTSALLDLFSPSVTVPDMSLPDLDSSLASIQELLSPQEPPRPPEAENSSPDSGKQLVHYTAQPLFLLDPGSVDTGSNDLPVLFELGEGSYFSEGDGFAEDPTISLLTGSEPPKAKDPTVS", "assay": "Transcriptional activation of HSF1 in heat shock stress-induced human HeLa cells assessed as granule formation treated 1 hr before heat shock challenge measured after 2 hrs by immunocytochemical staining", "how_it_was_run": "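HeLa cells given compound 1 h, then heat shock at 41 °C for 2 h without recovery; HSF1 immunocytochemical staining, quantified by high-content imaging. Range 0.3–80 µM, twofold dilution, 200-fold overall.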", "units": {"EC50": "µM"}}
{"smiles": "OC(CO/N=C(\\Cl)c1nc2c(F)cccc2o1)CN1CCCCC1", "note": "(configuration not stated) [4-fluoro-N-(2-hydroxy-3-(piperidin-1-yl)propoxy)benzo[d]oxazole-2-carbimidoyl chloride]", "EC50": 20.2}
{"smiles": "CCS(=O)(=O)c1ccc2oc(/C(Cl)=N/OCC(O)CN3CCCCC3)nc2c1", "note": "(configuration not stated) [5-(ethylsulfonyl)-N-(2-hydroxy-3-(piperidin-1-yl)propoxy)benzo[d]oxazole-2-carbimidoyl chloride]", "EC50": 42.9}
{"smiles": "OC(CO/N=C(\\Cl)c1nc2cc(Cl)ccc2o1)CN1CCCCC1", "note": "(configuration not stated) [5-chloro-N-(2-hydroxy-3-(piperidin-1-yl)propoxy)benzo[d]oxazole-2-carbimidoyl chloride]", "EC50": 20.9}
{"smiles": "OC(CO/N=C(\\Cl)c1nc2cc(F)ccc2o1)CN1CCCCC1", "note": "(configuration not stated) [5-fluoro-N-(2-hydroxy-3-(piperidin-1-yl)propoxy)benzo[d]oxazole-2-carbimidoyl chloride]", "EC50": 51.3}
{"smiles": "CN(C)S(=O)(=O)c1ccc2nc(/C(Cl)=N/OCC(O)CN3CCCCC3)oc2c1", "note": "(configuration not stated) [6-(N,N-dimethylsulfamoyl)-N-(2-hydroxy-3-(piperidin-1-yl)propoxy)benzo[d]oxazole-2-carbimidoyl chloride]", "EC50": 41.6}
{"smiles": "OC(CO/N=C(\\Cl)c1nc2ccc(Cl)cc2o1)CN1CCCCC1", "note": "(configuration not stated) [6-chloro-N-(2-hydroxy-3-(piperidin-1-yl)propoxy)benzo[d]oxazole-2-carbimidoyl chloride]", "EC50": 22.9}
{"smiles": "OC(CO/N=C(\\Cl)c1nc2ccc(F)cc2o1)CN1CCCCC1", "note": "(configuration not stated) [6-fluoro-N-(2-hydroxy-3-(piperidin-1-yl)propoxy)benzo[d]oxazole-2-carbimidoyl chloride]", "EC50": 29.4}
{"smiles": "OC(CO/N=C(\\Cl)c1nc2cccc(F)c2o1)CN1CCCCC1", "note": "(configuration not stated) [7-fluoro-N-(2-hydroxy-3-(piperidin-1-yl)propoxy)benzo[d]oxazole-2-carbimidoyl chloride]", "EC50": 18.5}
{"smiles": "CCCN(C[C@H](O)CO/N=C(\\Cl)c1nc2ccccc2o1)C(C)C", "note": "[(S)-N-(2-hydroxy-3-(isopropyl(propyl)amino)propoxy)benzo[d]oxazole-2-carbimidoyl chloride]", "EC50": 24.1}
{"smiles": "CC(C)N(CCO)CC(O)CO/N=C(\\Cl)c1nc2ccccc2o1", "note": "(configuration not stated) [N-(2-hydroxy-3-((2-hydroxyethyl)(isopropyl)amino)propoxy)benzo[d]oxazole-2-carbimidoyl chloride]", "EC50": 28.7}
{"smiles": "Cc1ccc2oc(/C(Cl)=N/OCC(O)CN3CCCCC3)nc2c1", "note": "(configuration not stated) [N-(2-hydroxy-3-(piperidin-1-yl)propoxy)-5-methylbenzo[d]oxazole-2-carbimidoyl chloride]", "EC50": 41.6}
{"smiles": "Cc1ccc2nc(/C(Cl)=N/OCC(O)CN3CCCCC3)oc2c1", "note": "(configuration not stated) [N-(2-hydroxy-3-(piperidin-1-yl)propoxy)-6-methylbenzo[d]oxazole-2-carbimidoyl chloride]", "EC50": 31}
{"smiles": "OC(CO/N=C(\\Cl)c1nc2ccccc2o1)CN1CCCCC1", "note": "(configuration not stated) [N-(2-hydroxy-3-(piperidin-1-yl)propoxy)benzo[d]oxazole-2-carbimidoyl chloride]", "EC50": 41.7}
{"smiles": "OC(CO/N=C(\\Cl)c1nc2ccccc2s1)CN1CCCCC1", "note": "(configuration not stated) [N-(2-hydroxy-3-(piperidin-1-yl)propoxy)benzo[d]thiazole-2-carbimidoyl chloride]", "EC50": 52.6}
{"smiles": "OC(CO/N=C(\\Cl)c1nc2c(ccc3ccccc32)o1)CN1CCCCC1", "note": "(configuration not stated) [N-(2-hydroxy-3-(piperidin-1-yl)propoxy)naphtho[1,2-d]oxazole-2-carbimidoyl chloride]", "EC50": 12.1}
{"smiles": "OC(CO/N=C(\\Cl)c1nc2ccccc2s1)CN1CCCC1", "note": "(configuration not stated) [N-(2-hydroxy-3-(pyrrolidin-1-yl)propoxy)benzo[d]thiazole-2-carbimidoyl chloride]", "EC50": 62.8}
{"smiles": "CC1CCCC(C)N1CC(O)CO/N=C(\\Cl)c1nc2ccccc2o1", "note": "(configuration not stated) [N-(3-(2,6-dimethylpiperidin-1-yl)-2-hydroxypropoxy)benzo[d]oxazole-2-carbimidoyl chloride]", "EC50": 32.4}
{"smiles": "CC1CC(C)CN(CC(O)CO/N=C(\\Cl)c2nc3ccccc3o2)C1", "note": "(configuration not stated) [N-(3-(3,5-dimethylpiperidin-1-yl)-2-hydroxypropoxy)benzo[d]oxazole-2-carbimidoyl chloride]", "EC50": 17.4}
{"smiles": "OC(CO/N=C(\\Cl)c1nc2ccccc2o1)CN1CCCC(F)C1", "note": "(configuration not stated) [N-(3-(3-fluoropiperidin-1-yl)-2-hydroxypropoxy)benzo[d]oxazole-2-carbimidoyl chloride]", "EC50": 52.6}
{"smiles": "CC(C)N(CCCF)CC(O)CO/N=C(\\Cl)c1nc2ccccc2o1", "note": "(configuration not stated) [N-(3-((3-fluoropropyl)(isopropyl)amino)-2-hydroxypropoxy)benzo[d]oxazole-2-carbimidoyl chloride]", "EC50": 22.8}
{"smiles": "CC(C)N(CC(O)CO/N=C(\\Cl)c1nc2ccccc2o1)CC1CC1", "note": "(configuration not stated) [N-(3-((cyclopropylmethyl)(isopropyl)amino)-2-hydroxypropoxy)benzo[d]oxazole-2-carbimidoyl chloride]", "EC50": 12.4}
{"smiles": "CCCCN(CCCC)CC(O)CO/N=C(\\Cl)c1nc2ccccc2o1", "note": "(configuration not stated) [N-(3-(dibutylamino)-2-hydroxypropoxy)benzo[d]oxazole-2-carbimidoyl chloride]", "EC50": 20.9}
{"smiles": "CCN(CC)CC(O)CO/N=C(\\Cl)c1nc2ccccc2o1", "note": "(configuration not stated) [N-(3-(diethylamino)-2-hydroxypropoxy)benzo[d]oxazole-2-carbimidoyl chloride]", "EC50": 27.1}
{"smiles": "CC(C)N(CC(O)CO/N=C(\\Cl)c1nc2ccccc2o1)C(C)C", "note": "(configuration not stated) [N-(3-(diisopropylamino)-2-hydroxypropoxy)benzo[d]oxazole-2-carbimidoyl chloride]", "EC50": 25.5}
{"smiles": "CCCN(CCC)CC(O)CO/N=C(\\Cl)c1nc2ccccc2o1", "note": "(configuration not stated) [N-(3-(dipropylamino)-2-hydroxypropoxy)benzo[d]oxazole-2-carbimidoyl chloride]", "EC50": 23.9}
{"smiles": "CCCN(CC)CC(O)CO/N=C(\\Cl)c1nc2ccccc2o1", "note": "(configuration not stated) [N-(3-(ethyl(propyl)amino)-2-hydroxypropoxy)benzo[d]oxazole-2-carbimidoyl chloride]", "EC50": 23}
{"smiles": "CC(C)N(CC(O)CO/N=C(\\Cl)c1nc2ccccc2o1)C(C)(C)C", "note": "(configuration not stated) [N-(3-(tert-butyl(isopropyl)amino)-2-hydroxypropoxy)benzo[d]oxazole-2-carbimidoyl chloride]", "EC50": 16.6}
